# Assay results published in ChEMBL document CHEMBL1134438, “Stepwise modulation of neurokinin-3 and neurokinin-2 receptor affinity and selectivity in quinoline tachykinin receptor antagonists” (J Med Chem, 2001).
# pKi: −log10 of the molar value.
# Key:
# [1] = Selectivity ratio (hNK-2/hNK-3) of the compound
# Substance-K receptor [2] = biological target: T1, Substance-K receptor (Homo sapiens, UniProt P21452); test: Displacement of [125 I]-NKA binding to tachykinin receptor 2 in CHO membranes; assay type: cell membranes
# T1 sequence (P21452 whole entry): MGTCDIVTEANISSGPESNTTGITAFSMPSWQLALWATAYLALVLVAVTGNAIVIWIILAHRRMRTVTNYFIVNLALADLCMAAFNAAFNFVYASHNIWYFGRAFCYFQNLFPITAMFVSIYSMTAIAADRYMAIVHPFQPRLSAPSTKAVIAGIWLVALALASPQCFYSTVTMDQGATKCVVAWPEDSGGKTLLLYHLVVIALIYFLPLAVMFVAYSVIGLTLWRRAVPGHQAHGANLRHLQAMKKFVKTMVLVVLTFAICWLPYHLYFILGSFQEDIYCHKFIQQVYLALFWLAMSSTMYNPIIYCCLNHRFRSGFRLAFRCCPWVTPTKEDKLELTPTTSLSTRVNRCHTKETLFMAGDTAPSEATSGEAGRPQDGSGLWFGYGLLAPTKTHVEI
# In short: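 hNK-2-CHO crude membranes (~10 µg protein) were incubated with 0.15 nM [125I]-NKA for 90 min at 25 °C in Tris pH 7.4 buffer containing MnCl2, phosphoramidon and ovalbumin. Filtered through GF/C soaked in 0.1% PEI. Nonspecific binding defined with 0.5 µM cold NKA. Ki from IC50 by Cheng-Prusoff; duplicate curves, n = 3-5.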
# Mu-type opioid receptor = Mu-type opioid receptor (Homo sapiens, UniProt P35372); test: Binding affinity towards human mu-opioid receptors in CHO (Chinese hamster ovary) cell lines; assay type: cell-based
# Chain of Mu-type opioid receptor (P35372 whole entry): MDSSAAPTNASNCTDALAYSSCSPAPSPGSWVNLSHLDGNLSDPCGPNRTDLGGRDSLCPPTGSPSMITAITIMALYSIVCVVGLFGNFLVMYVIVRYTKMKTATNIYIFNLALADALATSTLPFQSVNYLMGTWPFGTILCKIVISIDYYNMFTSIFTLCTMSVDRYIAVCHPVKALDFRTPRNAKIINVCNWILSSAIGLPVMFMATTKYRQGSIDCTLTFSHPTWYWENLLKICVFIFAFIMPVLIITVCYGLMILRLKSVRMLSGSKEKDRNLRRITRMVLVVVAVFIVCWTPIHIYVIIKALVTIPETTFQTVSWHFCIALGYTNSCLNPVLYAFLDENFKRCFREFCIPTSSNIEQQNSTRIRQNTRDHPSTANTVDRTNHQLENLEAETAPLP
# In short: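 CHO cells stably expressing hMOR grown in serum-free suspension culture; membranes made by hypotonic lysis in 10 mM potassium phosphate pH 7.2 with 3 mM MgCl2. Binding run in triplicate at 10 µg/mL protein with 0.4-0.5 nM radioligand for 60 min at 30 °C. Nonspecific binding defined with 10 µM naloxone; filtration and scintillation counting. Duplicate concentration-response curves, n = 3-5 for potent compounds.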
# Neuromedin-K receptor [3] = biological target: T2, Neuromedin-K receptor (Homo sapiens, UniProt P29371); test: Displacement of [125 I]-[MePhe]-NKB binding to hNK-3-CHO (Chinese hamster ovary) membranes
# T2 sequence (P29371 whole entry): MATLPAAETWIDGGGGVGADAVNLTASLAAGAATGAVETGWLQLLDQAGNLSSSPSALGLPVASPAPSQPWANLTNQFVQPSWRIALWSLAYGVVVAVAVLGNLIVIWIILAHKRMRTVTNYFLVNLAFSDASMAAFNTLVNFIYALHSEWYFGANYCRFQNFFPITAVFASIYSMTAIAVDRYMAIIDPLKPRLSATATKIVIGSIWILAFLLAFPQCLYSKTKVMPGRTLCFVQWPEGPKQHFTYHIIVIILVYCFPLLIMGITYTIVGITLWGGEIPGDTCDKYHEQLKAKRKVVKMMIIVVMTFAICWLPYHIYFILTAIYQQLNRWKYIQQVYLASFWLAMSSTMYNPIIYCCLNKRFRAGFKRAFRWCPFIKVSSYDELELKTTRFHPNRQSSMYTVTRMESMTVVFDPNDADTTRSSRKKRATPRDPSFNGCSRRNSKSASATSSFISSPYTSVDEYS
# In short: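 hNK-3-CHO crude membranes (~15 µg protein) were incubated with 0.15 nM [125I]-[MePhe7]-NKB in 50 mM Tris pH 7.4, 4 mM MnCl2, 1 µM phosphoramidon, 0.1% ovalbumin for 90 min at 25 °C. Filtered through BSA-presoaked GF/C, then scintillation counted. Nonspecific binding defined with 0.5 µM cold [MePhe7]-NKB. Ki from IC50 by Cheng-Prusoff; duplicates, n = 3-5.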
# [4] = biological target: T3, Neuromedin-K receptor (Homo sapiens) (UniProt P29371); test: (§1) Cellular functional antagonistic activity against NKB-induced [Ca2+] mobilization in HEK cells stably expressing the hNK-3 receptor; assay type: cell-based; details: HEK293
# T3 sequence (whole entry): T2 sequence (P29371 whole entry)
# Substance-K receptor [5] = biological target: T1, Substance-K receptor; test: Cellular functional antagonistic activity against NKA-induced [Ca2+] mobilization in HEK cells stably expressing the tachykinin receptor 2; details: read-out: pA2 (converted)
# [6] = biological target: T4, Substance-K receptor (Homo sapiens) (UniProt P21452); test: as above; details: HEK293
# T4 sequence (whole entry): T1 sequence (P21452 whole entry)
# Neuromedin-K receptor [7] = biological target: T2, Neuromedin-K receptor; test: as §1; assay type: cell-based, HEK293; details: read-out: pA2 (converted)
compound,measurement,setting,value
CC[C@H](NC(=O)c1c(CN2CCN(C3CCCCC3)CC2)c(-c2ccccc2)nc2ccccc12)c1ccccc1,Ratio,[1],1.3
same,pKi,Substance-K receptor [2],8.80
same,pKi,Mu-type opioid receptor,7.80
same,pKi,Neuromedin-K receptor [3],8.92
CC[C@H](NC(=O)c1c(CN2CCN(C(C)C)CC2)c(-c2ccccc2)nc2ccccc12)c1ccccc1,Ratio,[1],3.1
same,pKi,Mu-type opioid receptor,7.01
CC[C@H](NC(=O)c1c(CN2CCC(N3CCCCC3)CC2)c(-c2ccccc2)nc2ccccc12)c1ccccc1,Ratio,[1],3.1
same,pKi,Substance-K receptor [2],8.34
same,pKi,Mu-type opioid receptor,6.04
same,pKi,Neuromedin-K receptor [3],8.82
CC(C)NC(=O)c1c(CN2CCN(C(C)C)CC2)c(-c2ccccc2)nc2ccccc12,Ratio,[1],< 0.1
same,pKi,Substance-K receptor [2],6.09
same,pKi,Neuromedin-K receptor [3],< 4.92
CC[C@H](NC(=O)c1c(CN2CCCCC2)c(-c2ccccc2)nc2ccccc12)c1ccccc1,Ratio,[1],39
same,pKi,Substance-K receptor [2],6.56
same,pKi,Mu-type opioid receptor,< 5.60
same,pKi,Neuromedin-K receptor [3],8.15
CC(C)N1CCN(Cc2c(-c3ccccc3)nc3ccccc3c2C(=O)NC2CCCCC2)CC1,Ratio,[1],0.003
same,pKi,Substance-K receptor [2],8.38
same,pKi,Mu-type opioid receptor,6.65
same,pKi,Neuromedin-K receptor [3],5.90
C[C@H](NC(=O)c1c(CN2CCNCC2)c(-c2ccccc2)nc2ccccc12)C1CCCCC1,Ratio,[1],0.7
same,pKi,Substance-K receptor [2],8.62
same,pKi,Mu-type opioid receptor,6.76
same,pKi,Neuromedin-K receptor [3],8.47
CC(C)[C@H](NC(=O)c1c(CN2CCN(C(C)C)CC2)c(-c2ccccc2)nc2ccccc12)c1ccccc1,Ratio,[1],1.2
same,pKi,Substance-K receptor [2],8.82
same,pKi,Mu-type opioid receptor,6.92
same,pKi,Neuromedin-K receptor [3],8.92
CC[C@H](NC(=O)c1c(O)c(-c2ccccc2)nc2ccccc12)c1ccccc1 [TALNETANT],pKi,Mu-type opioid receptor,5.73
CC[C@H](NC(=O)c1c(CN(C)C)c(-c2ccccc2)nc2ccccc12)c1ccccc1,Ratio,[1],78
same,pKi,Substance-K receptor [2],6.76
same,pKi,Mu-type opioid receptor,5.77
same,pKi,Neuromedin-K receptor [3],8.66
CC(C)[C@H](NC(=O)c1c(CN(C)C)c(-c2ccccc2)nc2ccccc12)c1ccccc1,Ratio,[1],16
same,pKi,Substance-K receptor [2],7.29
same,pKi,Mu-type opioid receptor,< 5.60
CC(C)C(C)NC(=O)c1c(CN2CCN(C(C)C)CC2)c(-c2ccccc2)nc2ccccc12 (centres undefined),Ratio,[1],0.02
same,pKi,Substance-K receptor [2],8.04
same,pKi,Neuromedin-K receptor [3],6.34
C[C@H](NC(=O)c1c(CN2CCC(N3CCCCC3)CC2)c(-c2ccccc2)nc2ccccc12)C(C)(C)C,Ratio,[1],0.005
same,pKi,Substance-K receptor [2],9.00
same,pKi,Mu-type opioid receptor,≤ 5.70
same,pKi,Neuromedin-K receptor [3],6.71
CC(C)C(=O)N1CCN(Cc2c(-c3ccccc3)nc3ccccc3c2C(=O)N[C@@H](C)C2CCCCC2)CC1,Ratio,[1],0.9
same,pKi,Substance-K receptor [2],8.92
same,pKi,Mu-type opioid receptor,< 5.60
same,pKi,Neuromedin-K receptor [3],8.85
C[C@H](NC(=O)c1c(CN2CCC(N3CCCCC3)CC2)c(-c2ccccc2)nc2ccccc12)C1CCCCC1,Kb,[4],2.6 nM
same,Ratio,[1],0.3
same,pKi,Substance-K receptor [2],9.22
same,Kb,Substance-K receptor [5],10 nM
same,Kb,[6],9.9 nM
same,pKi,Mu-type opioid receptor,5.88
same,Kb,Neuromedin-K receptor [7],2 nM
same,pKi,Neuromedin-K receptor [3],8.77
CCC(CC)NC(=O)c1c(CN2CCN(C(C)C)CC2)c(-c2ccccc2)nc2ccccc12,Ratio,[1],0.015
same,pKi,Substance-K receptor [2],7.73
same,pKi,Neuromedin-K receptor [3],5.92
CC(C)N1CCN(Cc2c(-c3ccccc3)nc3ccccc3c2C(=O)N[C@@H](C)C2CCCCC2)CC1,Ratio,[1],0.4
same,pKi,Substance-K receptor [2],9.15
same,pKi,Mu-type opioid receptor,6.71
same,pKi,Neuromedin-K receptor [3],8.72
C[C@H](NC(=O)c1c(CN2CCC(N)CC2)c(-c2ccccc2)nc2ccccc12)C1CCCCC1,Ratio,[1],1.1
same,pKi,Substance-K receptor [2],7.48
same,pKi,Mu-type opioid receptor,5.75
same,pKi,Neuromedin-K receptor [3],7.51
CC[C@H](NC(=O)c1c(CN2CCNCC2)c(-c2ccccc2)nc2ccccc12)c1ccccc1,Ratio,[1],4.7
same,pKi,Substance-K receptor [2],7.65
same,pKi,Mu-type opioid receptor,6.69
same,pKi,Neuromedin-K receptor [3],8.33
C[C@H](NC(=O)c1c(CN2CCC(N3CCOCC3)CC2)c(-c2ccccc2)nc2ccccc12)C1CCCCC1,Ratio,[1],1
same,pKi,Substance-K receptor [2],9.10
same,pKi,Mu-type opioid receptor,< 5.60
same,pKi,Neuromedin-K receptor [3],9.10
C[C@H](NC(=O)c1c(CN2CCOCC2)c(-c2ccccc2)nc2ccccc12)C1CCCCC1,Ratio,[1],1.3
same,pKi,Substance-K receptor [2],8.21
same,pKi,Mu-type opioid receptor,< 5.60
same,pKi,Neuromedin-K receptor [3],8.34
